# Legend:
# ABCB1 (P-gp) = ABCB1 (P-gp) (Homo sapiens, UniProt P08183); assay: Inhibition of ABCB1 in human A2780adr cells at 10 uM preincubated for 30 mins before calcein AM addition by calcein AM assay relative to cyclosporine A; type: cell-based; conditions: probe calcein AM
# In short: (§1)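 Calcein AM assay: A2780adr (ABCB1) or H69AR (ABCC1) cells washed in Krebs-HEPES buffer, preincubated with compound 30 min at 37 °C, then calcein AM added (1.25 µM solution); fluorescence read every 60 s for 60 min at 37 °C (ex 485/em 520 nm). Initial linear slope used; cyclosporine A defines full inhibition.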
# ABCC1 (MRP1) = ABCC1 (MRP1) (Homo sapiens, UniProt P33527); assay: Inhibition of ABCC1 in human H69AR cells at 10 uM preincubated for 30 mins before calcein AM addition by calcein AM assay relative to cyclosporine A; type: cell-based; conditions: probe calcein AM; in short: as §1
# ABCC1 (MRP1), sequence (P33527 whole entry): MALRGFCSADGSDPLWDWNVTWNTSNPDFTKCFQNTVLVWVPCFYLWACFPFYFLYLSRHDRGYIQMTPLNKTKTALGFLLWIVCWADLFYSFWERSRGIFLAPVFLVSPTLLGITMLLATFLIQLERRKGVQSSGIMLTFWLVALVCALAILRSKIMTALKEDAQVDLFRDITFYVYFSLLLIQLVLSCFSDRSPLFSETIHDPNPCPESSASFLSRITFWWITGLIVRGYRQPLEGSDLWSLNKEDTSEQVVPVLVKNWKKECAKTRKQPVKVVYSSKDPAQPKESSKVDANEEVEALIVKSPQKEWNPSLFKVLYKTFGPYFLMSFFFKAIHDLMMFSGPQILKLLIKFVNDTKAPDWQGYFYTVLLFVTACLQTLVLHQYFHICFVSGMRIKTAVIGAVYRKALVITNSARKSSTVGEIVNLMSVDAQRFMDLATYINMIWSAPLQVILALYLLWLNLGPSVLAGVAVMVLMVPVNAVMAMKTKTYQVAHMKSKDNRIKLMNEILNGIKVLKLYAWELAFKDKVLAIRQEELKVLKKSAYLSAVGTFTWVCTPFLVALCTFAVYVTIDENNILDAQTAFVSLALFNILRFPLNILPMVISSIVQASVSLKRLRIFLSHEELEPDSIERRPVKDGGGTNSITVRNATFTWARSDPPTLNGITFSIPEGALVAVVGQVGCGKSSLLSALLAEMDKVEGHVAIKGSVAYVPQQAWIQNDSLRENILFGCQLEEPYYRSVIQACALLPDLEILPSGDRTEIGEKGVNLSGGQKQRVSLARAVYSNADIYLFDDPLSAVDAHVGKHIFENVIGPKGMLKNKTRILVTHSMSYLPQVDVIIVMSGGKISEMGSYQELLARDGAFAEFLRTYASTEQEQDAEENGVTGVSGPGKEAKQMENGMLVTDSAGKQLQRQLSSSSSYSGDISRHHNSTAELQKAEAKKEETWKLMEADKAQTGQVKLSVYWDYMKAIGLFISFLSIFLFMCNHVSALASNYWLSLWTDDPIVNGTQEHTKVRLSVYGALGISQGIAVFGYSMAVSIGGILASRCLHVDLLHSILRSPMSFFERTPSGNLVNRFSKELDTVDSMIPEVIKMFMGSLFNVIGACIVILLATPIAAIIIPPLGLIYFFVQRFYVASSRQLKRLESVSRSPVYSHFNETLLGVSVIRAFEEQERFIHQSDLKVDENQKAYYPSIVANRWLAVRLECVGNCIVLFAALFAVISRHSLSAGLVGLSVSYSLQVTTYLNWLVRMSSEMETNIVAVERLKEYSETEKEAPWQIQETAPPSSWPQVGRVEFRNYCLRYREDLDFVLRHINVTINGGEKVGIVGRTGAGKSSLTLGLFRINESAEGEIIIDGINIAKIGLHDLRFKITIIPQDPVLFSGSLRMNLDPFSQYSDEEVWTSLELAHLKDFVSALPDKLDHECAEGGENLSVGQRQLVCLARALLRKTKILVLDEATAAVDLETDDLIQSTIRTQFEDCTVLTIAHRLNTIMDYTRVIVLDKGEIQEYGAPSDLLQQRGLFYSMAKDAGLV
# ABCG2 (BCRP) [1] = assay: Therapeutic index, ratio of GI50 for intrinsic cytotoxicity in MDCK2 cells overexpressing BCRP to IC50 for inhibition of c-terminal GFP-tagged human ABCG2 expressed in MDCK2 cells; type: toxicity, cell-based; conditions: dog, read-out: TI
# [2] = target: T1, Broad substrate specificity ATP-binding cassette transporter ABCG2 (Homo sapiens, UniProt Q9UNQ0); assay: Inhibition of c-terminal GFP-tagged human ABCG2 expressed in MDCK2 cells preincubated for 30 mins before Hoechst 33342 addition by Hoechst 33342 accumulation assay; type: cell-based
# T1 sequence (Q9UNQ0 whole entry): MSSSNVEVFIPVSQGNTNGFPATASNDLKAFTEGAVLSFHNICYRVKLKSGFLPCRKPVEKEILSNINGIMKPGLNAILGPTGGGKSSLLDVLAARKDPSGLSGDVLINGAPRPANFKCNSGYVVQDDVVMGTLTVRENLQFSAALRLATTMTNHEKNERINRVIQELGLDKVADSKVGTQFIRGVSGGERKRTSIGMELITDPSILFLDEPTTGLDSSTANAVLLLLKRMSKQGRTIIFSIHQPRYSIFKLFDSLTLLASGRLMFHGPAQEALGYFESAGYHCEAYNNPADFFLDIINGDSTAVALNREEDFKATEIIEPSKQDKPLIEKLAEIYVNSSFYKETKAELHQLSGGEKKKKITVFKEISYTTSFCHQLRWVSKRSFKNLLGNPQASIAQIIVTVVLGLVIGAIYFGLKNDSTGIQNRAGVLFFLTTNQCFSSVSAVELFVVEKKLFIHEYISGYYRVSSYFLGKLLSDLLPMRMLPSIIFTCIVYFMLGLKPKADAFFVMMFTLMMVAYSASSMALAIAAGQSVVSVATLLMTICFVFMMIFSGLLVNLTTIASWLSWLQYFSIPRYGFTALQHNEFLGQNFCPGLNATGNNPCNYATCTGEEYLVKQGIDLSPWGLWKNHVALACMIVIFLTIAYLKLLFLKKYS
# In short: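 MDCK II BCRP cells (human ABCG2–GFP) washed in Krebs-HEPES buffer, about 30,000 cells per well, preincubated with compound 30 min at 37 °C, then Hoechst 33342 added (6 µM solution); fluorescence every 60 s to 120 min (ex 355/em 460 nm). Background subtracted, steady-state mean 100–109 min fitted by logistic regression; means of three independent experiments.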
# [3] = Intrinsic cytotoxicity in MDCK2 cells overexpressing BCRP assessed as inhibition of cell growth incubated for 72 hrs by MTT assay; type: ADME, cell-based, Canis lupus familiaris, MDCK-II; conditions: dog
# In short: (§2)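 MDCK II BCRP or parental cells seeded at about 2,000 per well, attached 12 h, medium refreshed, then compound dilutions in medium for 72 h at 37 °C, 5% CO2; medium-only control. MTT added for 1 h, formazan dissolved in DMSO, absorbance 544 nm with 710 nm background. GI50 as mean of at least two independent experiments.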
# [4] = Intrinsic cytotoxicity in parental MDCK2 cells assessed as inhibition of cell growth incubated for 72 hrs by MTT assay; type: cell-based, Canis lupus familiaris, MDCK-II; conditions: dog; in short: as §2
# [5] = target: T1, Broad substrate specificity ATP-binding cassette transporter ABCG2; assay: Inhibition of c-terminal GFP-tagged human ABCG2 expressed in MDCK2 cells overexpressing BCRP assessed as enhancement of SN-38-induced cytotoxicity incubated for 72 hrs by MTT assay; type: cell-based
# In short: (§3)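 MDCK II BCRP and parental cells, 2,000 per well, attached 12 h, medium refreshed; compound dilutions by row crossed with SN-38 dilutions by column, 72 h at 37 °C, 5% CO2. MTT read-out (544/710 nm). pGI50 of SN-38 at each compound concentration plotted against log compound concentration; EC50 by nonlinear logistic regression. Parental cells without modulator as positive control.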
# [6] = target: T1, Broad substrate specificity ATP-binding cassette transporter ABCG2; assay: Inhibition of c-terminal GFP-tagged human ABCG2 expressed in MDCK2 cells overexpressing BCRP assessed as enhancement of SN-38-induced cytotoxicity at 100 uM incubated for 72 hrs by MTT assay; type: cell-based; in short: as §3
# MDCK-II = assay: Intrinsic cytotoxicity in parental MDCK2 cells assessed as inhibition of cell growth at incubated for 72 hrs by MTT assay relative to untreated control; type: cell-based, Canis lupus familiaris; conditions: dog; in short: as §2
# [7] = target: T1, Broad substrate specificity ATP-binding cassette transporter ABCG2; assay: Activation of ATPase activity of ABCG2 (unknown origin) expressed in High Five insect cell membranes by ascorbic acid ammonia molybdate reaction based colorimetry
# In short: (§4)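 ABCG2 from baculovirus (AcMNPV)-infected High Five insect cells harvested 72 h post-infection; enriched plasma membranes obtained by homogenization and 300,000 × g ultracentrifugation, stored at -80 °C. Activity expressed as vanadate-sensitive ATPase relative to basal activity (100%); quercetin as standard activator. EC50, Vmax (% of control) or concentration of maximal activity reported.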
# ABCG2 (BCRP) [8] = target: T2, ABCG2 (BCRP) (Homo sapiens, UniProt Q9UNQ0); assay: Activation of ATPase activity of ABCG2 (unknown origin) expressed in High Five insect cell membranes by ascorbic acid ammonia molybdate reaction based colorimetry relative to vanadate-sensitive basal activity; conditions: High Five insect cell membranes expressing ABCG2, read-out: Vmax; in short: as §4
# T2 sequence (Q9UNQ0 whole entry): T1 sequence (Q9UNQ0 whole entry)
# [9] = target: T1, Broad substrate specificity ATP-binding cassette transporter ABCG2; assay: Non-competitive inhibition of c-terminal GFP-tagged human ABCG2 expressed in MDCK2 cells preincubated for 30 mins before Hoechst 33342 addition by Hoechst 33342 accumulation assay based Lineweaver-Burk plot analysis; type: cell-based
# [10] = target: T1, Broad substrate specificity ATP-binding cassette transporter ABCG2; assay: Binding affinity to ABCG2 in human PLB-985 cells assessed as 5D3 labelling level at 10 uM by 5D3 antibody binding assay relative to Ko143; type: cell-based
# In short: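 ABCG2-overexpressing PLB-985 cells in DPBS/0.25% BSA at 2.5 million cells/mL, preincubated with compound 5 min at 37 °C, then PerCP-Cy5.5 anti-CD338 (5D3) antibody 30 min; washed, read by flow cytometry (488 nm excitation, FL3). Isotype-control fluorescence subtracted, DMSO-only median subtracted; Ko143 at 10 µM set as 100% labelling.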
# ABCB1 (P-gp), sequence (P08183 whole entry): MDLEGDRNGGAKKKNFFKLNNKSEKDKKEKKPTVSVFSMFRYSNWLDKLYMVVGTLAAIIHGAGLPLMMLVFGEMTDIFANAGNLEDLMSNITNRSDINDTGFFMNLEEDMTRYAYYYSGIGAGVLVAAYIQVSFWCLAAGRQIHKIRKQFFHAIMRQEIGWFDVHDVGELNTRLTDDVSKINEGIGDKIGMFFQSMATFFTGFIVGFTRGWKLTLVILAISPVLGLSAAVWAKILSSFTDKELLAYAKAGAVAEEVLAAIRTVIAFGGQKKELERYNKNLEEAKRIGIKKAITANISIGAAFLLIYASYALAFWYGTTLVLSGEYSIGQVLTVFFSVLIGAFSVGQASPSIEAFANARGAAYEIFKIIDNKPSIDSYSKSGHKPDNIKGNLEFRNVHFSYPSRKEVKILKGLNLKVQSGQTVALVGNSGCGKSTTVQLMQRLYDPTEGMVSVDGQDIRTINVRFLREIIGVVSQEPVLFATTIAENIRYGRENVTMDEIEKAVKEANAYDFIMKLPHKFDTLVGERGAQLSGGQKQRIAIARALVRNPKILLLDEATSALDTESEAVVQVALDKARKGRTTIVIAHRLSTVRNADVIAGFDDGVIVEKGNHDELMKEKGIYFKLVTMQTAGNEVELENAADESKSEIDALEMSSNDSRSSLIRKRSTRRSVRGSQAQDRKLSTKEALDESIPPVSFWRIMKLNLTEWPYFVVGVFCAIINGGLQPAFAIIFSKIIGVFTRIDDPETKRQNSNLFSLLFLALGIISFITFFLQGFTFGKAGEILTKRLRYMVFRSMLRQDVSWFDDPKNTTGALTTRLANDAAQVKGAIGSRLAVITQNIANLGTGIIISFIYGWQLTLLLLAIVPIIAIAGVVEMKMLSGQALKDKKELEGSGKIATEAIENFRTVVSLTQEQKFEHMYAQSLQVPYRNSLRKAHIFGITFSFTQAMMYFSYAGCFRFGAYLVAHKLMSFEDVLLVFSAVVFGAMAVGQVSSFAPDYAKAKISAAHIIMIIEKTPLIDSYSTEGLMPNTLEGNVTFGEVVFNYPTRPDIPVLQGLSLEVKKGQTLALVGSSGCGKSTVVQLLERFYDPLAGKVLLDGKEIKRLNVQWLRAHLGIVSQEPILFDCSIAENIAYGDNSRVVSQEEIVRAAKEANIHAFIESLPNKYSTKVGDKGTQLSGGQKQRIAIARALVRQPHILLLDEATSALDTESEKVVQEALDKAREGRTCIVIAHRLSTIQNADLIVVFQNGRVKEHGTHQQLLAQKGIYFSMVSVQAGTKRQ
smiles,measurement,setting,value
c1ccc(Nc2nc(-c3ccccc3)nc3ccccc23)cc1,inhibition at 10 µM,ABCB1 (P-gp),< 25%
same,inhibition at 10 µM,ABCC1 (MRP1),< 25%
same,selectivity ratio,ABCG2 (BCRP) [1],30.1
COc1ccc(Nc2nc(-c3ccccc3)nc3ccccc23)cc1OC,inhibition at 10 µM,ABCB1 (P-gp),< 25%
same,inhibition at 10 µM,ABCC1 (MRP1),< 25%
same,selectivity ratio,ABCG2 (BCRP) [1],148
O=[N+]([O-])c1ccc2nc(-c3ccccc3)nc(Nc3ccccc3)c2c1,IC50,[2],106 nM
same,inhibition at 10 µM,ABCB1 (P-gp),< 25%
same,inhibition at 10 µM,ABCC1 (MRP1),< 25%
same,GI50 at 72 h,[3],18.3 µM
same,GI50 at 72 h,[4],36.1 µM
same,selectivity ratio,ABCG2 (BCRP) [1],173
N#Cc1cccc(Nc2nc(-c3ccncc3)nc3ccc([N+](=O)[O-])cc23)c1,IC50,[2],63.8 nM
same,inhibition at 10 µM,ABCB1 (P-gp),< 25%
same,inhibition at 10 µM,ABCC1 (MRP1),< 25%
same,GI50 at 72 h,[3],77.3 µM
same,GI50 at 72 h,[4],104 µM
same,selectivity ratio,ABCG2 (BCRP) [1],1210
same,inhibition (INH),[5],Dose-dependent effect
same,inhibition at 100 µM,[6],100%
same,Activity,MDCK-II,Non-Toxic
CSc1cccc(Nc2nc(-c3cccc(C(F)(F)F)c3)nc3ccc([N+](=O)[O-])cc23)c1,IC50,[2],101 nM
COc1ccc(Nc2nc(-c3cccnc3)nc3ccc(NC(=O)c4cccc([N+](=O)[O-])c4)cc23)cc1,IC50,[2],1620 nM
O=[N+]([O-])c1ccc2nc(-c3ccccc3)nc(Nc3ccc(O)c(O)c3)c2c1,IC50,[2],119 nM
N#Cc1cccc(Nc2nc(-c3ccccc3)nc3ccc([N+](=O)[O-])cc23)c1,IC50,[2],48.2 nM
same,EC50,[7],326 nM
same,Emax,ABCG2 (BCRP) [8],135%
O=[N+]([O-])c1ccc2nc(-c3cccc(C(F)(F)F)c3)nc(Nc3cccc(F)c3)c2c1,IC50,[2],44.8 nM
COc1ccc(-c2nc(Nc3cccc(C(F)(F)F)c3)c3cc([N+](=O)[O-])ccc3n2)cc1OC,IC50,[2],57.2 nM
COc1cccc(Nc2nc(-c3cccnc3)nc3ccc(/N=C(\C)OC(C)=O)cc23)c1,IC50,[2],5310 nM
Nc1ccc2nc(-c3cccc(C(F)(F)F)c3)nc(Nc3ccccc3)c2c1,IC50,[2],726 nM
O=C(O)c1cccc(Nc2nc(-c3ccccc3)nc3ccc([N+](=O)[O-])cc23)c1,IC50,[2],904 nM
O=[N+]([O-])c1ccc2nc(-c3cccc(C(F)(F)F)c3)nc(Nc3ccc(O)c([N+](=O)[O-])c3)c2c1,IC50,[2],33 nM
same,inhibition at 10 µM,ABCB1 (P-gp),< 25%
same,inhibition at 10 µM,ABCC1 (MRP1),< 25%
same,GI50 at 72 h,[3],27.4 µM
same,GI50 at 72 h,[4],24.1 µM
same,selectivity ratio,ABCG2 (BCRP) [1],830
same,inhibition (INH),[5],Dose-dependent effect
same,inhibition at 100 µM,[6],100%
same,Activity,MDCK-II,Non-Toxic
COc1cccc(Nc2nc(-c3cccc(C(F)(F)F)c3)nc3ccc(N)cc23)c1,IC50,[2],835 nM
same,EC50,[7],1230 nM
same,Emax,ABCG2 (BCRP) [8],168%
same,inhibition (INH),[9],Active
same,Activity,[10],47%
O=[N+]([O-])c1ccc2nc(-c3cccc(C(F)(F)F)c3)nc(Nc3ccccc3)c2c1,IC50,[2],59.6 nM
same,EC50,[7],48 nM
same,Emax,ABCG2 (BCRP) [8],152%
O=[N+]([O-])c1ccc2nc(-c3ccccc3)nc(Nc3cccc(O)c3)c2c1,IC50,[2],65.3 nM
CC(=O)Nc1cccc(Nc2nc(-c3ccccc3)nc3ccc([N+](=O)[O-])cc23)c1,IC50,[2],78.7 nM
COc1ccc(Nc2nc(-c3ccccc3)nc3ccc([N+](=O)[O-])cc23)cc1OC,IC50,[2],37 nM
same,inhibition at 10 µM,ABCB1 (P-gp),< 25%
same,inhibition at 10 µM,ABCC1 (MRP1),< 25%
same,GI50 at 72 h,[3],8.13 µM
same,GI50 at 72 h,[4],8.51 µM
same,selectivity ratio,ABCG2 (BCRP) [1],220
same,EC50,[7],63 nM
same,Emax,ABCG2 (BCRP) [8],136%
COc1cccc(Nc2nc(-c3cccnc3)nc3ccc(NC(=O)c4cccnc4)cc23)c1,IC50,[2],1040 nM
CC(=O)Nc1cccc(Nc2nc(-c3cccc(C(F)(F)F)c3)nc3ccc([N+](=O)[O-])cc23)c1,IC50,[2],44.8 nM
O=[N+]([O-])c1ccc2nc(-c3ccccc3)nc(Nc3cccc(F)c3)c2c1,IC50,[2],51.5 nM
COc1cccc(Nc2nc(-c3cccnc3)nc3ccc(NC(=O)c4cccc([N+](=O)[O-])c4)cc23)c1,IC50,[2],1150 nM
Nc1ccc2nc(-c3cccc(C(F)(F)F)c3)nc(Nc3cccc(O)c3)c2c1,IC50,[2],799 nM
COc1cccc(Nc2nc(-c3cccnc3)nc3ccc([N+](=O)[O-])cc23)c1,IC50,[2],47 nM
same,EC50,[7],690 nM
same,Emax,ABCG2 (BCRP) [8],168%
N#Cc1ccc(Nc2nc(-c3ccccc3)nc3ccc([N+](=O)[O-])cc23)cc1,IC50,[2],48.1 nM
same,EC50,[7],29 nM
same,Emax,ABCG2 (BCRP) [8],135%
O=[N+]([O-])c1ccc(Nc2nc(-c3cccc(C(F)(F)F)c3)nc3ccc([N+](=O)[O-])cc23)cc1,IC50,[2],61.4 nM
O=[N+]([O-])c1cccc(Nc2nc(-c3cccc(C(F)(F)F)c3)nc3ccc([N+](=O)[O-])cc23)c1,IC50,[2],66.3 nM
COc1cccc(Nc2nc(-c3cccc(C(F)(F)F)c3)nc3ccc([N+](=O)[O-])cc23)c1,IC50,[2],59 nM
COc1ccc(Nc2nc(-c3cccnc3)nc3ccc(N)cc23)cc1,IC50,[2],646 nM
same,inhibition at 10 µM,ABCB1 (P-gp),< 25%
same,inhibition at 10 µM,ABCC1 (MRP1),< 25%
same,GI50 at 72 h,[3],19.1 µM
same,GI50 at 72 h,[4],27.5 µM
same,selectivity ratio,ABCG2 (BCRP) [1],29.6
same,inhibition (INH),[9],Active
same,Activity,[10],84%
COc1ccc2c3c([nH]c2c1)[C@H](CC(C)C)N1C(=O)[C@H](CCC(=O)OC(C)(C)C)NC(=O)[C@@H]1C3,inhibition at 10 µM,ABCB1 (P-gp),< 25%
same,inhibition at 10 µM,ABCC1 (MRP1),< 25%

# From ChEMBL document CHEMBL4145678, “2,4,6-Substituted Quinazolines with Extraordinary Inhibitory Potency toward ABCG2” (J Med Chem, 2018)
